ChEMBL document CHEMBL4513216, “Probing the Open Global Health Chemical Diversity Library for Multistage-Active Starting Points for Next-Generation Antimalarials” (ACS Infect Dis, 2020)

Assay: Toxicity liver stage against HepG2, at 10uM
Assay type: cell-based
Parameters: test concentration 10 uM, cell line HepG2-A16-CD81EGFP
Settings: human, HepG2-A16-CD81EGFP cells; read-out: INHIBITION
Procedure, shortened: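 Uninfected HepG2-A16-CD81EGFP cells, 3 × 10^3 per well, 1536-well, plated on prespotted compound at 10 μM final, parasite-free screening media added to match infected plates; puromycin 10 μM positive, DMSO 0.5% negative; run in parallel with 48 h PbLuc assay at 37 °C, 5% CO2; viability by CellTiter-Glo luminescence, normalized to controls.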

Structure (SMILES) | cytotoxicity at 10 µM
O=S(=O)(CCN1CCN(c2ccccc2O)CC1)c1ccc(Cl)cc1 | 14.4%
CC(C)(C)c1coc([C@@H]2COCCN2Cc2ccccn2)n1 | -4.04%
O=C1CO[C@H](c2ccc(NS(=O)(=O)Cc3ccccc3)cc2)[C@@H](CO)N1 | 40.8%
O[C@@H]1C[C@@H](c2nc(Cc3ccccc3)no2)N(CC2CC2)C1 | -3.5%
CCc1nc(-c2ccc(C(=O)N3CCC4(CC3)OCCO4)cc2)no1 | 4.32%
CN1C(=O)COc2ccc(C(=O)Cn3cnc4ccccc4c3=O)cc21 | -0.894%
COCCn1ccc(=O)c(OCC(=O)Nc2cccc(OC)c2)c1C | -2.74%
Cn1nnc2c(N3CC(C(=O)NCc4cccs4)C3)ncnc21 | 4.29%
CN(C)Cc1nn(C)c2c1CN(C(=O)Nc1cccc(F)c1)C2 | 4.23%
Cc1nc([C@@H]2C[C@H]3CN(Cc4scnc4C)C[C@H]3O2)no1 | -127%
O=C1Nc2ccccc2CC12CCN(CCO)C2 (stereo unspecified) | 6.62%
CCN1C(=O)C2(CCOCC2)c2cc(NC(=O)c3csnn3)ccc21 | 0.223%
O=C(C1CC=CC1)N1CCC2(CCC(=O)N2Cc2cccc(F)c2)CC1 | -3.2%
Cc1ccoc1C(=O)N1CC[C@@H]2O[C@@H](C)C[C@H]2C1 | 2.26%
CC(C(=O)N1CCN(c2ccccc2)CC1)n1cc(Br)cn1 (stereo unspecified) | 7.47%
Cc1nn(C)c2c(NCCn3cccn3)ncnc12 | -1.26%
Cc1nn(C)c2c(N3CCN(C(=O)C4CCC4)CC3)ncnc12 | 1.78%
Cc1nonc1CNC(=O)C(C)Oc1cccc(F)c1 (stereo unspecified) | 1.22%
COCCCNS(=O)(=O)c1ccc2c(c1)NC(=O)C(C)O2 (stereo unspecified) | 1.52%
CCN(CC)CCCNCc1cc2cccc(C)c2[nH]c1=O | -7.06%
CN(C)c1nccc(C2CCN(C(=O)CO)CC2)n1 | -23.6%
Cc1ccc2[nH]c(=O)c(CNCCCN3CCOCC3)cc2c1 | -14.9%
CN1CCOC(C(=O)Nc2nc(-c3ccccc3F)n[nH]2)C1 (stereo unspecified) | 8.65%

Structure (SMILES) | cytotoxicity at 10 µM
COCC(=O)N1CCN(Cn2nc(C)c(Br)c2C)CC1 | 0.633%
NC1(c2nc(-c3cccs3)cc(=O)[nH]2)CCCC1 | 4.19%
O=C(Cn1nc(-c2ccc(F)cc2)oc1=O)NCC1CCCO1 (stereo unspecified) | 1.62%
COc1ccnc(N2CCc3ccc(OC(F)F)cc3C2)n1 | -4.32%
N#Cc1cc(C#N)c(SCCC(=O)Nc2ccc(F)cc2)nc1N | 4.89%
Cc1nn(C)c(C)c1C(C)NCc1ccc(OC(C)C)cc1 (stereo unspecified) | 15.3%
Cc1ccc(-c2nc(C(=O)N3CCCCC3CNS(C)(=O)=O)cs2)cc1 (stereo unspecified) | -2.14%
CN(C)c1ncccc1CNC(=O)NCc1ccco1 | -3.26%
OCCOc1ccc(NCc2cccc3cccnc23)cn1 | -3.24%
CCCN1CCC(NCc2ccncc2)CC1 | -6.79%
O=C(CC1CCCN1S(=O)(=O)N1CCCCC1)c1cccs1 (stereo unspecified) | 6.31%
CCN1CCN(c2ccc(F)cc2C(C)NCc2nc(C)no2)CC1 (stereo unspecified) | -17.9%
CN(CC(=O)N1CCN(c2ccccn2)CC1)c1ccc(Cl)cn1 | -2.3%
CNC(=O)COc1ccc(-c2ccccc2)nc1 | 1.76%
Cc1ccsc1C(=O)N1CCC(Nc2cccnc2)CC1 | -136%
CN(C)C(=O)Cc1ccc(NC(=O)NC2CCCC2)cc1 | -1.92%
CC(=O)N1CCN(CCNS(=O)(=O)c2ccc(F)c(F)c2)CC1 | 8.81%
CCn1cc(C(=O)Nc2ccc(C)cc2C(=O)OC)cn1 | 5.47%
CCS(=O)(=O)CC(C)N(C)C(=O)NCCc1cccc(F)c1F (stereo unspecified) | 8.28%
CC(CCSc1ccccc1)N1CCCN(C(N)=O)CC1 (stereo unspecified) | -10.7%
O=C(c1ccncc1)N1CCn2c(nnc2-c2ccccc2)C1 | 4.45%
Cc1cccc(-c2c[nH]c(C3CCCN3C(=O)c3cc(C)n[nH]3)n2)c1 (stereo unspecified) | 4%
N#CCCN(Cc1cccnc1)C(=O)c1cccc(-n2cnnn2)c1 | 2.99%

Structure (SMILES) | cytotoxicity at 10 µM
CC(O)CN1CCC(CN(C)C(=O)NC2CC2)CC1 (stereo unspecified) | 5.55%
Cc1ncc(CNc2cnccc2CO)s1 | -24.7%
CCc1noc(CN(CCS(C)(=O)=O)C(C)(C)C)n1 | -0.718%
CC(=O)N1CCN(C(=O)C(C)Nc2ccc3ncsc3c2)CC1 (stereo unspecified) | -3.25%
CC(=O)c1cccc(NC(=O)NCCOCC2CC2)c1 | 5.11%
O=C(Nc1ccc(-n2ccnc2)c(F)c1)C1CCN(C(=O)C2CC2)CC1 | 1.21%
Cc1cccc(CNC(=O)Nc2ccc3c(c2)CCCC(=O)N3)c1 | 2.33%
Fc1ccc(CNc2ccccc2Cn2cncn2)cc1 | -0.719%
Cc1nc(C(=O)Nc2cc(N3CCNC3=O)ccc2Cl)cs1 | -1.33%
Cc1nc(C2CCCN2C(=O)CNS(C)(=O)=O)no1 (stereo unspecified) | 17.1%
COc1c(CNC2CCCOc3ccccc32)c(C)nn1C (stereo unspecified) | 1.86%
COc1ccc(CNC(=O)NC2CCN(CC(F)F)CC2)cc1C | 1.11%
O=C(NCCOc1ncc(Cl)cc1Cl)c1ccncc1F | -3.78%
CC[C@H](C)[C@H](N)C(=O)Nc1nc(-c2cnc(N(C)CCO)nc2)cs1 | -9.27%
Cc1cccc(C)c1C(=O)N1C[C@@H](CN2CCOCC2)[C@@H](CO)C1 | 0.0453%
COCCN1CC(C(=O)N(C)Cc2cc(-c3cccnc3)no2)CC1=O (stereo unspecified) | -1.99%
CCCc1nnc(N(C)CC2CCCN(CC)C2)o1 (stereo unspecified) | -4.1%
CC1=CC[C@@H]2CN(C(=O)c3ccc(-c4cc[nH]n4)cc3)C[C@@H]2C1 | 5.15%
Cc1ccc(C)c(OCCN(C)C(=O)CCc2cn[nH]c2)c1 | 1.69%
CN1CCN(S(=O)(=O)c2ccc3c(c2)CN(C(=O)C(C)(C)C)CC3)CC1 | -8.91%
Cc1nc(CN2CCC(C(=O)O)(n3ccc(C(C)C)n3)CC2)co1 | -125%
CCCN1CCC(CC(=O)NCCc2nc(C)cc(C)n2)CC1 | -13.7%
COc1cccc(-n2cc(CN(C)C(=O)c3cc[nH]n3)cn2)c1 | 16.3%

Structure (SMILES) | cytotoxicity at 10 µM
CCc1nc(N)sc1C(=O)N1CCC(c2cc(O)nc(C)n2)CC1 | -2.56%
CC(C)CN1CCN(Cc2nc3c(s2)CCCC3)[C@H]2CS(=O)(=O)C[C@H]21 | 8.19%
CN(CCn1ccnc1-c1ccccn1)S(C)(=O)=O | 12%
CC(CO)Nc1ccc(-c2nc(Cc3ccc(F)cc3)no2)cn1 (stereo unspecified) | -11.9%
COc1ccc(C(=O)NCc2cccnc2N2CCOCC2)o1 | 3.1%
O=c1c(CN2CCCCC2)coc2ccc(Cl)cc12 | -2.56%
CNc1nc2c(c(C(=O)N3CCCC3)n1)CN(C(=O)CCSC)CC2 | -114%
Cn1cncc1C(=O)N1CCCC(c2ccn[nH]2)C1 (stereo unspecified) | -4.78%
CC(c1cncs1)N(C)Cc1ccc(CCC(C)(C)O)cc1 (stereo unspecified) | 4.68%
CC(C)n1cnnc1CN(C)Cc1cnc(-c2ccccn2)nc1 | 11.9%
c1cn(Cc2nnc(C3CCN(C4CCNCC4)CC3)n2C2CC2)cn1 | 1.74%
Cn1cc(C(=O)N2CC[C@@]3(O)CCN(C(=O)C4CCCC4)C[C@H]3C2)cn1 | -138%
CN1CCC(CNC(=O)c2cccc(CN3CCCCCC3)c2)C1 (stereo unspecified) | -5.39%
O=S(=O)(Cc1c(F)cccc1Cl)NCCCN1CCCCCC1 | -10%
CCCOC(=O)N1CCC(c2nnc(Cn3cccn3)n2C2CC2)CC1 | -8.52%
COc1cccc(NC(=O)c2cc3c([nH]c2=O)CCCC3=O)c1 | -3.35%
Cc1nn(C)c(C)c1C1CCCN1C(=O)CCc1ccco1 (stereo unspecified) | -21.5%
Cc1nc(CN(C)C2CCN(Cc3ccc(Cl)s3)C2)no1 (stereo unspecified) | -2.84%
CCc1nc(C(=O)N2CCOCC2)nn1-c1ccccc1Cl | -9.29%
Cn1cc(C2CCCN2C(=O)c2cn(-c3ccccc3)nn2)cn1 (stereo unspecified) | -24%
Cc1nccn1CCCC(=O)N1CCCC(c2noc(C(C)C)n2)C1 (stereo unspecified) | -35.8%
CC(=O)N1CCC(NC(=O)N(C)Cc2c(C)noc2C)CC1 | -6.33%
Cc1ccsc1CNCC1CCCN1c1cccnn1 (stereo unspecified) | -4.48%

Structure (SMILES) | cytotoxicity at 10 µM
CCN(Cc1ccc2c(c1)OCO2)C(=O)c1cccnc1O | -9.51%
Clc1snnc1CN1CCCC1Cn1cccn1 (stereo unspecified) | -17.9%
CCc1[nH]ncc1C(=O)N1CCCC(n2cncn2)C1 (stereo unspecified) | -18.9%
Cc1nc(C)c(C(=O)NCCNc2ncccc2C(F)(F)F)s1 | -3.08%
O=C(NCCn1ccnc1)N1CCN(Cc2ccco2)CC1 | 3.94%
OC1(CN2CCOC(Cn3cccn3)C2)CCCCC1 (stereo unspecified) | -6.11%
CCc1n[nH]c(C2CN(C(=O)c3ccc(NC4CC4)nc3)CCO2)n1 (stereo unspecified) | 5.77%
COc1ccc(OC)c(C(=O)N(C)Cc2nnc3ccccn23)c1 | -0.972%
Cc1cnn(CC2CCCN2C(=O)c2ccc(OC(C)C)nc2)c1 (stereo unspecified) | -6.13%
CCNC(=O)[C@@H]1CCCN1[C@@H](C(=O)NC)c1ccccc1OC | -4.51%
COc1ncccc1C(=O)N1C[C@@H]2COC[C@]2(CN(C)C)C1 | -143%
CN1CC2(CNCCN(C(=O)Nc3ccccc3)C2)CC1=O (stereo unspecified) | 1.26%
c1cc(CNCc2ccnc(N3CCOCC3)c2)c2c(c1)OCO2 | 2.75%
Cn1cc(CN2C[C@H]3CN(c4cncnc4)C(=O)[C@H]3C2)cn1 | -0.0682%
Cc1nnc(N2C[C@@H](OCC3CCCC3)[C@H]3OCCC[C@H]32)s1 | 14.3%
O=C1CCCC2=Nc3nonc3NC(c3ccc(F)cc3F)C12 (stereo unspecified) | 2.43%
COCC1N(C(=O)c2ccc3c(c2)OCCCO3)C2CCC1(O)CC2 (stereo unspecified) | -5.3%
CCn1c(=O)[nH]c2cn(-c3cccc(Cl)c3)c(=O)n21 | 0.0452%
Cc1cc(C)n(CC(=O)N2C[C@H]3CC[C@@H](C2)N(CC2CCC2)C3)c(=O)n1 | 13.3%
